Reference: ChEMBL document CHEMBL4270554, “Discovery of the cancer cell selective dual acting anti-cancer agent (Z)-2-(1H-indol-3-yl)-3-(isoquinolin-5-yl)acrylonitrile (A131)” (Eur J Med Chem, 2018)
Calls of active or inactive are those of the source. No cut-off for these calls is given here.

Legend:
hTERT-BJ [1] = test: Induction of autophagy in human hTERT-BJ cells transformed with hTert, small t, shRNAs against p53 and pRb and H-RasV12-ER assessed as increase in LC3-2 to LC3-1 ratio at 5 uM after 24 hrs by immunoblot analysis relative to control; format: functional
Outline: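 Fully transformed BJ fibroblasts (hTert, small t, shRNAs to p53 and pRb, H-RasV12-ER) grown at 37 °C, 5% CO2 in 10% FBS medium; treated 24 h at 5 μM. Triton lysis, 14% SDS-PAGE, LC3 immunoblot; LC3-II/LC3-I band ratio relative to DMSO-treated control, under 2-fold induction deemed insignificant.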

hTERT-BJ [2] = test: Inhibition of mitotic progression in human hTERT-BJ cells transformed with hTert, small t, shRNAs against p53 and pRb and H-RasV12-ER assessed as increase in phosphorylated histone H3 (Ser10) level at 5 uM after 24 hrs by immunoblot analysis relative to control; format: functional
Outline: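 Fully transformed BJ fibroblasts (hTert, small t, shRNAs to p53 and pRb, H-RasV12-ER) treated 24 h at 5 μM. Immunoblot protocol as for HeLa. pH3 (Ser10) band intensity expressed as fold of DMSO control; under 2-fold counted as insignificant.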

hTERT-BJ [3] = test: Cell cycle arrest in human hTERT-BJ cells transformed with hTert, small t, shRNAs against p53 and pRb and H-RasV12-ER assessed as accumulation at sub-G1 phase at 5 uM after 48 hrs; format: functional, cell-based
Outline: (§1)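 Isogenic normal and fully transformed BJ fibroblasts (hTert, small t, shRNAs to p53 and pRb, H-RasV12-ER) exposed to 5 μM for 48 h. Percentage of cells in sub-G1 phase determined as a cell death measure.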

BJ [4] = test: Cell cycle arrest in human BJ cells assessed as accumulation at sub-G1 phase at 5 uM after 48 hrs; format: cell-based; outline: as §1
[5] = Intrinsic clearance in pooled female rat liver microsomes assessed per mg protein at 3 uM preincubated for 5 mins followed by NADPH addition measured after 45 mins by LC-MS/MS method; format: ADME, microsome; conditions: read-out: CLH
Outline: (§2)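 Pooled female or male rat liver microsomes (0.3 mg protein/mL) with substrate at final 3 μM in 0.1 M phosphate pH 7.4. Pre-incubated 5 min at 37 °C, then started with NADPH (final 1 mM). Sampled at 0–45 min in triplicate, quenched with cold acetonitrile plus internal standard. Parent measured by LC-MS/MS. Midazolam as positive control; no-NADPH negative control.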

[6] = Half life in pooled female rat liver microsomes at 3 uM preincubated for 5 mins followed by NADPH addition measured after 45 mins by LC-MS/MS method; format: ADME, microsome
Outline: (§3)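 Pooled female or male rat liver microsomes (0.3 mg protein/mL) with 3 μM substrate in 0.1 M phosphate buffer pH 7.4, pre-incubated 5 min at 37 °C, started with 1 mM NADPH. Samples at 0-45 min quenched in cold acetonitrile with internal standard, analysed by LC-MS/MS. Triplicates; midazolam positive control, no-NADPH negative control.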

[7] = Half life in pooled male rat liver microsomes at 3 uM preincubated for 5 mins followed by NADPH addition measured after 45 mins by LC-MS/MS method; format: ADME, microsome; outline: as §3
[8] = Intrinsic clearance in pooled male rat liver microsomes assessed per mg protein at 3 uM preincubated for 5 mins followed by NADPH addition measured after 45 mins by LC-MS/MS method; format: ADME, microsome; conditions: read-out: CLH; outline: as §2
HCT-15 = test: Antitumor activity against human HCT15 cells xenografted in BALB/c athymic nu/nu mouse assessed as tumor growth inhibition at 60 mg/kg, iv bid administered every 4 days; format: functional, organism-based
Outline: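 Female BALB/c nu/nu mice bearing subcutaneous HCT15 xenografts (groups of 6). Paclitaxel 60 mg/kg given via tail vein twice every 4 days in ethanol:Tween 80:5% glucose (5:15:80). Tumor volumes tracked; mean ± SEM, two-way ANOVA vs vehicle.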

HeLa [9] = test: Induction of autophagy in human HeLa cells assessed as increase in LC3-2 levels after 6 hrs by immunoblot analysis; format: functional, cell-based
Outline: (§4)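 HeLa cells treated 6 h with 0.625–10 μM test agent or chloroquine (1.25–100 μM), or DMSO. Lysis in 1% Triton buffer (pH 8.0) with protease and phosphatase inhibitors, 14% SDS-PAGE, immunoblot for LC3, pH3 (Ser10) and β-actin. Band intensity ratios (LC3-II/LC3-I; pH3) expressed relative to DMSO control.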

HeLa [10] = test: Induction of autophagy in human HeLa cells assessed as increase in LC3 puncta at 2.5 uM after 6 hrs by DAPI staining-based immunofluorescence microscopy; format: functional, cell-based
Outline: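 HeLa cells exposed to compound or DMSO for 6 h, then immunostained for LC3 with DAPI nuclear counterstain. Puncta formation scored by fluorescence imaging as a read-out of LC3-II.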

HeLa [11] = test: Inhibition of mitotic progression in human HeLa cells assessed as upregulation of phosphorylated histone H3 (Ser10) level after 6 hrs by immunoblot analysis; format: functional, cell-based; outline: as §4
HeLa [12] = test: Induction of mitotic arrest in human HeLa cells assessed as formation of misaligned chromosomes at 2.5 uM after 6 hrs by DAPI staining-based immunofluorescence analysis; format: functional, cell-based
HeLa [13] = test: Induction of mitotic arrest in human HeLa cells assessed as formation of disorganized spindles at 2.5 uM after 6 hrs by DAPI staining-based immunofluorescence analysis; format: functional, cell-based
HeLa [14] = test: Induction of mitotic arrest in human HeLa cells assessed as formation of misaligned chromosomes at 15 to 25 uM after 6 hrs by DAPI staining-based immunofluorescence analysis; format: functional, cell-based
HeLa [15] = test: Induction of mitotic arrest in human HeLa cells assessed as formation of disorganized spindles at 15 to 25 uM after 6 hrs by DAPI staining-based immunofluorescence analysis; format: functional, cell-based
BJ [16] = test: Induction of apoptosis in human BJ cells transformed with hTert, small t, shRNAs against p53 and pRb and H-RasV12-ER assessed as activation of caspase-3/7 up to 5 uM after 48 hrs by caspase-Glo 3/7 luminescent assay; format: functional, cell-based
Outline: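 Normal and transformed BJ cells treated 48 h across a concentration series. Caspase-3/7 activity by Caspase-Glo 3/7 luminescence, normalized to viable cell number from MTT. Mean ± S.D., n=3; two-tailed unpaired t tests.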

HeLa [17] = test: Inhibition of colony formation in human HeLa cells after 7 days by plate colony counting method; format: functional, cell-based
HeLa [18] = test: Induction of mitotic arrest in human HeLa cells expressing GFP-tagged tubulin assessed as appearance of large vacuole like structures that filled out cytoplasmic area at 2.5 uM after 20 hrs by microscopic method; format: functional, cell-based
Outline: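 HeLa cells stably expressing GFP-tubulin exposed to compound or DMSO for 20 h. Cytoplasmic vacuole-like structures and mitotic arrest examined by high-resolution microscopy.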

Row | SMILES | fold change (FC) (hTERT-BJ [1]) | fold change (FC) (hTERT-BJ [2]) | other results
1 | COCCOc1ccc2[nH]cc(/C(C#N)=C/c3cccc4cnccc34)c2c1 | 3.2 | 1.6 | Activity (hTERT-BJ [3]): inactive; Activity (BJ [4]): Non-Toxic
2 | O=C(Nc1cccc2cnccc12)c1c[nH]c2ccccc12 | 0.4 | 1.4 | 
3 | Cc1[nH]c2ccccc2c1/C(C#N)=C/c1cccc2cnccc12 | 0.7 | 1.1 | 
4 | N#C/C(=C\c1cncc2cnccc12)c1c[nH]c2ccccc12 | 1 | 1.4 | 
5 | N#C/C(=C\c1cccc2ccncc12)c1c[nH]c2ccccc12 | 0.7 | 1.5 | 
6 | N#C/C(=C\c1cccc2cnccc12)c1c[nH]c2ccc(Br)cc12 | 4 | 2.1 | microsomal CLint at 3 µM [5]: 53 µL/min/mg; half-life at 3 µM [6]: 43.8 min; half-life at 3 µM [7]: 19.6 min; microsomal CLint at 3 µM [8]: 118 µL/min/mg
7 | NC(=O)/C(=C\c1cccc2cnccc12)c1c[nH]c2ccccc12 | 0.6 | 1.3 | 
8 | N#C/C(=C\c1cccc2cnccc12)c1c[nH]c2ccc(OCCC3OCCO3)cc12 | 0.7 | 1 | 
9 | C(=C\c1c[nH]c2ccccc12)/c1cccc2cnccc12 | 5.4 | 1.3 | Activity (hTERT-BJ [3]): inactive; Activity (BJ [4]): Non-Toxic
10 | N#C/C(=C\c1cncc2ccccc12)c1c[nH]c2ccccc12 | 0.7 | 1.3 | Activity (hTERT-BJ [3]): inactive; Activity (BJ [4]): Non-Toxic
11 | N#C/C(=C\c1cccc2cnccc12)c1n[nH]c2ccccc12 | 2 | 1.4 | 
12 | N#C/C(=C\c1cccc2cnccc12)c1c[nH]c2cccc(Br)c12 | 0.5 | 1.1 | 
13 | N#C/C(=C\c1cccc2cnccc12)c1c[nH]c2ccc([N+](=O)[O-])cc12 | 0.6 | 0.9 | 
14 | CC(=O)Nc1ccc2[nH]cc(/C(C#N)=C/c3cccc4cnccc34)c2c1 | 0.5 | 1.2 | 
15 | N#C/C(=C\c1cccc2cnccc12)c1c[nH]c2ccc(Cl)cc12 | 2 | 1.4 | 
16 | N#C/C(=C\c1cccc2cccnc12)c1c[nH]c2ccccc12 | 0.6 | 1.3 | 
17 | COc1cccc2c(/C(C#N)=C/c3cccc4cnccc34)c[nH]c12 | 2.7 | 3.9 | 
18 | COc1ccc2c(/C(C#N)=C/c3cccc4cnccc34)c[nH]c2c1 | 2.6 | 4.3 | 

Row | SMILES | fold change (FC) (hTERT-BJ [1]) | fold change (FC) (hTERT-BJ [2]) | other results
19 | N#CC(Cc1cccc2cnccc12)c1c[nH]c2ccccc12 (stereo not drawn) | 0.3 | 1.2 | 
20 | N#C/C(=C\c1ccnc2ccccc12)c1c[nH]c2ccccc12 | 0.4 | 1.4 | 
21 | N#C/C(=C\c1cccnc1)c1c[nH]c2ccccc12 | 1.1 | 1.2 | 
22 | N#C/C(=C\c1cccc2cnccc12)c1c[nH]c2cc(CN3CCCC3)ccc12 | 5.7 | 1.1 | 
23 | N#C/C(=C\c1cccc2cnccc12)c1c[nH]c2c(Br)cccc12 | 2.2 | 1.4 | 
24 | COc1ccc2[nH]cc(/C(C#N)=C/c3cccc4cnccc34)c2c1 | 3.2 | 3 | microsomal CLint at 3 µM [5]: 66 µL/min/mg; half-life at 3 µM [6]: 33.4 min; half-life at 3 µM [7]: 21.8 min; microsomal CLint at 3 µM [8]: 106 µL/min/mg
25 | CC(=O)O[C@H]1C(=O)[C@@]2(C)[C@H]([C@H](OC(=O)c3ccccc3)[C@]3(O)C[C@H](OC(=O)[C@H](O)[C@@H](NC(=O)c4ccccc4)c4ccccc4)C(C)=C1C3(C)C)[C@]1(OC(C)=O)CO[C@@H]1C[C@@H]2O |  |  | TGI (HCT-15): inactive
26 | N#C/C(=C/c1cccc2cnccc12)c1nc2ccccc2[nH]1 | 1.2 | 1.1 | Activity (hTERT-BJ [3]): inactive; Activity (BJ [4]): Non-Toxic
27 | N#C/C(=C\c1cccc2cnccc12)c1c[nH]c2cc(Br)ccc12 | 0.7 | 1.6 | 
28 | N#C/C(=C\c1cccc2cnccc12)c1c[nH]c2ccc(F)cc12 | 0.5 | 0.9 | 
29 | N#C/C(=C\c1cccc2cnccc12)c1c[nH]c2ncccc12 | 1.4 | 1.8 | 
30 | Cn1cc(/C(C#N)=C/c2cccc3cnccc23)c2ccccc21 | 1.6 | 1.1 | 
31 | N#C/C(=C\c1cccc2cnccc12)c1c[nH]c2ccc(CN3CCCC3)cc12 | 3.3 | 1 | 
32 | N#C/C(=C\c1cccc2cnccc12)c1c[nH]c2ccccc12 |  |  | Activity (HeLa [9]): Dose-dependent effect; Activity (HeLa [10]): Active; inhibition (HeLa [11]): Dose-dependent effect; Activity (HeLa [12]): Active; Activity (HeLa [13]): Active; Activity (HeLa [14]): Active; Activity (HeLa [15]): Active; Activity (hTERT-BJ [3]): Active; Activity (BJ [16]): Active; Activity (HeLa [17]): Dose-dependent effect; Activity (HeLa [18]): Active
33 | N#C/C(=C\c1cccc2ncccc12)c1c[nH]c2ccccc12 | 0.7 | 10.5 | Activity (hTERT-BJ [3]): Active; Activity (BJ [4]): Toxic
34 | N#C/C(=C\c1cccc2cnccc12)c1c[nH]c2ccc(OCCCN3CCCC3)cc12 | 6 | 0.9 | Activity (hTERT-BJ [3]): inactive; Activity (BJ [4]): Non-Toxic
35 | N#C/C(=C\c1cccc2cnccc12)c1c[nH]c2c(CN3CCCC3)cccc12 | 3.7 | 0.8 | 
